Assay results as given in ChEMBL document CHEMBL3593160, “Orally active ghrelin receptor inverse agonists and their actions on a rat obesity model” (Bioorg Med Chem, 2015).
The source made the active and inactive calls. The rule behind the calls is not given here.

Experiments:
[1] = biological target: T1, Growth hormone secretagogue receptor type 1 (Rattus norvegicus, UniProt O08725); experiment: Antagonist activity at rat ghrelin receptor expressed in CHO cells assessed as blocking of human ghrelin-induced response by FLIPR based intracellular Ca2+ mobilization assay; assay type: functional, cell-based
Procedure, shortened: (§1)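 CHO cells stably expressing rat ghrelinR, loaded with Calcium 3 dye for 2.5 h at room temperature in HBSS with 20 mM Hepes, 2.5 mM probenecid and 1 mg/mL BSA. Compound added, then 1 nM human ghrelin. Response taken as peak fluorescence minus basal.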

[2] = Oral bioavailability in ICR mouse by LC/MS/MS method; assay type: ADME, organism-based; settings: in vivo
[3] = biological target: Growth hormone secretagogue receptor type 1 (Rattus norvegicus) (UniProt O08725); experiment: Inverse agonist activity rat ghrelin receptor expressed in HEK293 cells by luciferase reporter gene assay relative to control; assay type: cell-based
Procedure, shortened: (§2)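 HEK293 cells transiently transfected (about 5 h, Lipofectamine 2000) with rat ghrelinR vector (10 ng) and pNFAT-Luc (100 ng) per well. Compounds added in RPMI1640 with 0.1% dialyzed FBS and incubated overnight at 37 °C. Constitutive NFAT-luciferase signal read by luminescence; viability checked by AlamarBlue.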

[4] = biological target: Growth hormone secretagogue receptor type 1 (Rattus norvegicus) (UniProt O08725); experiment: Antagonist activity at rat ghrelin receptor expressed in CHO cells assessed as blocking of human ghrelin-induced response by FLIPR based intracellular Ca2+ mobilization assay relative to control; assay type: functional, cell-based; procedure, shortened: as §1
[5] = biological target: T1, Growth hormone secretagogue receptor type 1; experiment: Inverse agonist activity rat ghrelin receptor expressed in HEK293 cells by luciferase reporter gene assay; assay type: cell-based; procedure, shortened: as §2
[6] = biological target: Growth hormone secretagogue receptor type 1 (Homo sapiens, UniProt Q92847); experiment: Displacement of [125I]human ghrelin from human ghrelin receptor expressed in CHO cell membranes incubated for 30 mins by scintillation counting method
Procedure, shortened: (§3)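 Membranes from CHO cells stably expressing rat or human ghrelinR (3.34 µg protein) incubated with 0.04 nM [125I]human ghrelin and varied compound concentrations for 30 min at room temperature. Buffer: 50 mM Hepes pH 7.5, 1 mM CaCl2, 5 mM MgCl2, 75 mM NaCl, 0.5% BSA. Membranes filtered and washed; bound radioactivity counted by scintillation.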

Liver microsome = experiment: Metabolic stability in human liver microsomes assessed as metabolic rate at 1 uM incubated for 30 mins in presence of NADPH by LC/MS/MS method; assay type: ADME; settings: 0.5 h
[7] = biological target: Growth hormone secretagogue receptor type 1 (Rattus norvegicus) (UniProt O08725); experiment: Antagonist activity at ghrelin receptor in Sprague-Dawley rat primary pituitary cells assessed as inhibition of ghrelin-induced growth hormone secretion incubated for 15 mins by ELISA method relative to control; assay type: cell-based; settings: Pituitary gland cell
Procedure, shortened: (§4)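 SD rat (6–8 weeks, male) anterior pituitary cells dispersed with collagenase and papain and cultured 2 days. Cells preincubated 1.5 h in HBSS with 1% BSA, 0.25% glucose and 25 mM HEPES, then treated 15 min at 37 °C with 1 nM ghrelin present. GH in supernatant measured by ELISA. Inhibition = (C−E)/C×100.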

[8] = biological target: T1, Growth hormone secretagogue receptor type 1; experiment: Displacement of [125I]human ghrelin from rat ghrelin receptor expressed in CHO cell membranes incubated for 30 mins by scintillation counting method; procedure, shortened: as §3
[9] = Total clearance in ICR mouse by LC/MS/MS method; assay type: ADME, organism-based; settings: in vivo
[10] = biological target: T1, Growth hormone secretagogue receptor type 1; experiment: Antagonist activity at ghrelin receptor in Sprague-Dawley rat primary pituitary cells assessed as inhibition of ghrelin-induced growth hormone secretion incubated for 15 mins by ELISA method; assay type: cell-based, Pituitary gland cell; procedure, shortened: as §4
[11] = Drug concentration in brain of Sprague-Dawley rat model of high-fat diet-induced obesity at 10 mg/kg, po BID for 3 weeks; assay type: ADME, organism-based; settings: read-out: Drug uptake
Procedure, shortened: (§5)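 Brain level estimated as mean plasma concentration (AUC0-24/24 h, day 1 of twice-daily oral dosing in HFD-obese SD rats) multiplied by the B/P ratio from normal rats. The ratio divides this by the binding IC50.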

[12] = Ratio of plasma concentration in Sprague-Dawley rat model of high-fat diet-induced obesity at 30 mg/kg, po BID for 3 week to IC50 for displacement of [125I]human ghrelin from rat ghrelin receptor expressed in CHO cell membranes; assay type: organism-based; settings: in vivo, 504 h
Procedure, shortened: (§6)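 Mean plasma concentration (AUC0-24/24 h, day 1 of twice-daily oral dosing in HFD-obese SD rats) divided by the binding IC50.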

[13] = AUC (0 to 24 hrs) in Sprague-Dawley rat model of high-fat diet-induced obesity at 30 mg/kg, po BID for 3 weeks; assay type: ADME, organism-based; design: time < 24 hr, dose 30 mg/kg, route oral; settings: in vivo
Procedure, shortened: (§7)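 Male SD rats fed 60% fat diet for 10 weeks, habituated to oral vehicle dosing for 3 weeks. Compound given orally as a suspension in 0.5% hydroxypropyl cellulose at 9:30 am and 6:00 pm. Plasma levels measured on the first dosing day. AUC0-24 from these levels; mean plasma concentration = AUC0-24/24 h.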

[14] = Plasma concentration in Sprague-Dawley rat model of high-fat diet-induced obesity at 30 mg/kg, po BID for 3 weeks; assay type: ADME, organism-based; procedure, shortened: as §7
[15] = Ratio of free drug concentration in brain of Sprague-Dawley rat model of high-fat diet-induced obesity at 30 mg/kg, po BID for 3 week to IC50 for displacement of [125I]human ghrelin from rat ghrelin receptor expressed in CHO cell membranes; assay type: organism-based; settings: in vivo, 504 h
Procedure, shortened: (§8)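 Free concentration = total concentration × free fraction from human plasma protein binding by equilibrium dialysis. Plasma level is AUC0-24/24 h on day 1 of twice-daily oral dosing in HFD-obese SD rats. Brain level is plasma × B/P ratio from normal rats. Each is divided by the binding IC50.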

[16] = Ratio of drug level in brain to plasma of Sprague-Dawley rat at 1 mg/kg, iv after 2 hrs by LC/MS/MS method; assay type: ADME, organism-based; settings: read-out: BPR
Rattus norvegicus [17] = experiment: AUC (0 to 24 hrs) in Sprague-Dawley rat model of high-fat diet-induced obesity at 10 mg/kg, po BID for 3 weeks; assay type: ADME, organism-based; design: dose 10 mg/kg, time < 24 hr, route oral; settings: in vivo; procedure, shortened: as §7
Rattus norvegicus [18] = experiment: Oral bioavailability in Sprague-Dawley rat at 10 mg/kg by LC/MS/MS method; assay type: ADME, organism-based; settings: in vivo
Procedure, shortened: (§9)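 Non-fasted SD rats (n = 3/group) dosed 10 mg/kg orally or 1 mg/kg iv in 5% DMSO/10% HPCD in saline. Heparinized plasma sampled 0.08 (iv only) to 24 h. Parameters by noncompartmental analysis.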

Rattus norvegicus [19] = experiment: Inhibition of daily weight gain in Sprague-Dawley rat model of high-fat diet-induced obesity at 30 mg/kg, po BID for14 days; assay type: functional, organism-based
Procedure, shortened: (§10)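 Male SD rats given a 60% fat diet for 10 weeks, habituated 3 weeks to oral vehicle, and randomized to vehicle, treatment or pair-fed groups. Oral dosing twice daily (9:30 am, 6:00 pm) as a 0.5% hydroxypropyl cellulose suspension. Body weight and daily food intake recorded before the morning dose. Pair-fed rats got the previous day's treated-group mean intake plus vehicle.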

[20] = Ratio of plasma concentration in Sprague-Dawley rat model of high-fat diet-induced obesity at 10 mg/kg, po BID for 3 week to IC50 for displacement of [125I]human ghrelin from rat ghrelin receptor expressed in CHO cell membranes; assay type: organism-based; settings: in vivo, 504 h; procedure, shortened: as §6
[21] = Plasma concentration in Sprague-Dawley rat model of high-fat diet-induced obesity at 10 mg/kg, po BID for 3 weeks; assay type: ADME, organism-based; procedure, shortened: as §7
[22] = Ratio of drug concentration in brain of Sprague-Dawley rat model of high-fat diet-induced obesity at 30 mg/kg, po BID for 3 week to IC50 for displacement of [125I]human ghrelin from rat ghrelin receptor expressed in CHO cell membranes; assay type: organism-based; settings: in vivo, 504 h; procedure, shortened: as §5
[23] = Ratio of free plasma concentration in Sprague-Dawley rat model of high-fat diet-induced obesity at 30 mg/kg, po BID for 3 week to IC50 for displacement of [125I]human ghrelin from rat ghrelin receptor expressed in CHO cell membranes; assay type: organism-based; settings: in vivo, 504 h; procedure, shortened: as §8
[24] = Protein binding in human plasma at 10 uM incubated for 4 hrs by equilibrium dialysis; assay type: ADME, cell-free; settings: read-out: PPB
Procedure, shortened: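 10 µM compound in human plasma dialysed against DPBS pH 7.4 for 4 h at 37 °C by rapid equilibrium dialysis. Plasma and buffer fractions acetonitrile-extracted and quantified by LC/MS/MS.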

Rattus norvegicus [25] = experiment: Total clearance in Sprague-Dawley rat at 1 mg/kg, iv by LC/MS/MS method; assay type: ADME, organism-based; settings: in vivo; procedure, shortened: as §9
[26] = Drug concentration in brain of Sprague-Dawley rat model of high-fat diet-induced obesity at 30 mg/kg, po BID for 3 weeks; assay type: ADME, organism-based; settings: read-out: Drug uptake; procedure, shortened: as §5
Rattus norvegicus [27] = experiment: Inhibition of total calorie intake in Sprague-Dawley rat model of high-fat diet-induced obesity at 10 mg/kg, po BID 3 weeks; assay type: functional, organism-based; settings: in the assay text read “14 days” for “3 weeks”; procedure, shortened: as §10
[28] = Ratio of free plasma concentration in Sprague-Dawley rat model of high-fat diet-induced obesity at 10 mg/kg, po BID for 3 week to IC50 for displacement of [125I]human ghrelin from rat ghrelin receptor expressed in CHO cell membranes; assay type: organism-based; settings: in vivo, 504 h; procedure, shortened: as §8
Rattus norvegicus [29] = experiment: Inhibition of total calorie intake in Sprague-Dawley rat model of high-fat diet-induced obesity at 30 mg/kg, po BID 3 weeks; assay type: functional, organism-based; settings: in the assay text read “14 days” for “3 weeks”; procedure, shortened: as §10
[30] = Ratio of free drug concentration in brain of Sprague-Dawley rat model of high-fat diet-induced obesity at 10 mg/kg, po BID for 3 week to IC50 for displacement of [125I]human ghrelin from rat ghrelin receptor expressed in CHO cell membranes; assay type: organism-based; settings: in vivo, 504 h; procedure, shortened: as §8
[31] = Ratio of drug concentration in brain of Sprague-Dawley rat model of high-fat diet-induced obesity at 10 mg/kg, po BID for 3 week to IC50 for displacement of [125I]human ghrelin from rat ghrelin receptor expressed in CHO cell membranes; assay type: organism-based; settings: in vivo, 504 h; procedure, shortened: as §5

Sequence of Growth hormone secretagogue receptor type 1 (Homo sapiens, UniProt Q92847) (Q92847 whole entry): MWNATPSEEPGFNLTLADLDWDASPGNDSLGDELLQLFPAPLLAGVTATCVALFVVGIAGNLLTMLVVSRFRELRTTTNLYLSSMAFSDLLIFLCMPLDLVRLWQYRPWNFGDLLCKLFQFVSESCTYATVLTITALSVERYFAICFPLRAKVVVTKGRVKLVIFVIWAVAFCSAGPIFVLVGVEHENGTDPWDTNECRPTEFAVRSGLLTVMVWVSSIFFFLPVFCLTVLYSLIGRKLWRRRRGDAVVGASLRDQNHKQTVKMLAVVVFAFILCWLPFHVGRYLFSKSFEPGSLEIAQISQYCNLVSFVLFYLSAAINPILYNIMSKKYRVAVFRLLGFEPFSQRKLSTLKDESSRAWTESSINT
T1 sequence (O08725 whole entry): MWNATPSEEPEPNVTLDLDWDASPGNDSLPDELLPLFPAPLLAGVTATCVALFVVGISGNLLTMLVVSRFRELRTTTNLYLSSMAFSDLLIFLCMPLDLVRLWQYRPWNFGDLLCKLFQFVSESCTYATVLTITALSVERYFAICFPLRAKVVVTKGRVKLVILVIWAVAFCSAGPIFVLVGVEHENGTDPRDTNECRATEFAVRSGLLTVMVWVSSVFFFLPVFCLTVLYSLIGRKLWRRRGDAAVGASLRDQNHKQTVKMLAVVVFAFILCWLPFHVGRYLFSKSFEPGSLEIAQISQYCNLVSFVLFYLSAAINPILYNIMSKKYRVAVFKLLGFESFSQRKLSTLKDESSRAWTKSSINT
Sequence of Growth hormone secretagogue receptor type 1 (Rattus norvegicus) (O08725 whole entry): as above

| SMILES | IC50 [1] | Efficacy [3] | Efficacy [4] | IC50 [5] | IC50 [6] | Drug metabolism (Liver microsome) | Efficacy [7] | IC50 [8] | IC50 [10] | concentration at 504 h [11] | Ratio [12] | AUC at 24 h [13] | concentration at 504 h [14] | Ratio [15] | Kp at 2 h [16] | AUC (Rattus norvegicus [17]) | F (Rattus norvegicus [18]) | Ratio [20] | concentration at 504 h [21] | Ratio [22] | other results |
| --- | --- | --- | --- | --- | --- | --- | --- | --- | --- | --- | --- | --- | --- | --- | --- | --- | --- | --- | --- | --- | --- |
| COc1ccc(CNC(=O)c2cc(C3=C[C@@H]4CC[C@H](C3)N4C(C)=O)cnc2NCc2ccc3c(c2)OCO3)cc1Cl | 100 nM | > 95% | > 95% | 9.8 nM | 0.3 nM | 39 pmol/min/mg | > 95% | 5.6 nM | 32.8 nM |  |  |  |  |  |  |  |  |  |  |  | bioavailability [2]: 7.2%; clearance [9]: 180 mL/min/kg |
| Cc1ccc(CNC(=O)c2cc(C#CC(C)(C)O)cnc2NCc2ccc3c(c2)OCO3)cc1C(F)F | 13 nM | > 95% | > 95% | 5.4 nM | 0.44 nM | 103 pmol/min/mg | > 95% | 0.28 nM | 11.6 nM | 19 nM | 972 | 3310 ng·h/mL | 272 nM | 2 | 0.21 | 1105 ng·h/mL | 23.8% | 324 | 91 nM | 203 | inhibition (Rattus norvegicus [19]): Active; Ratio [23]: 97; fraction unbound at 4 h, 10 µM [24]: 0.01; CL (Rattus norvegicus [25]): 12.3 mL/min/kg; concentration at 504 h [26]: 57 nM; inhibition (Rattus norvegicus [27]): inactive; Ratio [28]: 3.2; inhibition (Rattus norvegicus [29]): inactive; Ratio [30]: 0.7; Ratio [31]: 68 |
| COc1ccc(CNC(=O)c2cc(C#CC(C)(C)NC(C)=O)cnc2NCc2ccc3c(c2)OCO3)cc1Cl | 34 nM | > 95% | > 95% | 26 nM | 3 nM | 81 pmol/min/mg | > 95% | 6.6 nM | 36.2 nM | 132 nM | 859 | 74700 ng·h/mL | 5670 nM | 0.6 | 0.07 | 24901 ng·h/mL | 46.4% | 286 | 1890 nM | 58 | Ratio [23]: 8.6; fraction unbound at 4 h, 10 µM [24]: 0.01; CL (Rattus norvegicus [25]): 27.8 mL/min/kg; concentration at 504 h [26]: 370 nM; inhibition (Rattus norvegicus [27]): inactive; Ratio [28]: 2.9; inhibition (Rattus norvegicus [29]): inactive; Ratio [30]: 0.2; Ratio [31]: 19 |
